Laboratory results taken from ChEMBL document CHEMBL1155468, “Syntheses and evaluation of anticonvulsant profile and teratogenicity of novel amide derivatives of branched aliphatic carboxylic acids with 4-aminobenzensulfonamide” (J Med Chem, 2010).
Active and inactive are the calls of the source.

Tests used:
Rattus norvegicus [1] = experiment: Anticonvulsant activity in po dosed rat assessed as inhibition of maximal electroshock-induced seizures
Mus musculus [2] = experiment: Neurotoxicity in CF1 albino mouse assessed as motor impairment at 100 mg/kg, ip after 0.5 hrs; format: toxicity, organism-based; set-up: dose 100 mg/kg, route intraperitoneal; details: in vivo
Rattus norvegicus [3] = organism: Rattus norvegicus; experiment: Protective index, ratio of TD50 for rat to ED50 for maximal electroshock-induced rat seizure model
Mus musculus [4] = experiment: Teratogenic effect in SWV mouse assessed as fetuses with neural tube deffects at 294 mg/kg, ip administered on morning of day 8 of gestation; format: toxicity, organism-based; set-up: dose 294 mg/kg, route intraperitoneal; details: in vivo
Summary of the method: (§1)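 Two-month-old nulligravid SWV females were mated overnight and checked for vaginal plugs the next morning; gestation onset was set at 10 p.m. the previous night. On gestation day 8.5, each dam received a single ip injection (0.55-2.7 mmol/kg range) or vehicle (25% aqueous Cremophor EL) at 10 μL/g body weight. Litters were scored for implants, resorptions, live and dead fetuses, and fetuses with neural tube defects.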

Mus musculus [5] = experiment: Teratogenic effect in SWV mouse assessed as live fetuses at 486 mg/kg, ip administered on morning of day 8 of gestation; format: toxicity, organism-based; set-up: dose 486 mg/kg, route intraperitoneal; details: in vivo
Summary of the method: (§2)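 SWV inbred mice: two-month-old nulligravid females mated overnight with males and checked for vaginal plugs next morning; gestation onset taken as 10 p.m. the previous night. On gestation day 8.5 each dam got one ip injection, 0.55–2.7 mmol/kg, in 25% aqueous Cremophor EL (vehicle controls dosed alike), 10 μL/g body weight. Litters and implants tallied; resorptions and live fetuses reported as counts with percentages.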

Mus musculus [6] = experiment: Anticonvulsant activity in CF1 albino mouse assessed as inhibition of maximal electroshock-induced seizures at 300 mg/kg, ip after 4 hrs; format: functional, organism-based; set-up: dose 300 mg/kg
Summary of the method: (§3)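 Test compounds suspended in 0.5% methylcellulose and given ip to adult male CF no. 1 albino mice (18-25 g) at 0.01 mL/g body weight before maximal electroshock challenge.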

Mus musculus [7] = experiment: Neurotoxicity in CF1 albino mouse assessed as motor impairment at 30 mg/kg, ip after 4 hrs; format: toxicity, organism-based; set-up: dose 30 mg/kg, route intraperitoneal; details: in vivo
Mus musculus [8] = experiment: Teratogenic effect in SWV mouse assessed as resorptions at 486 mg/kg, ip administered on morning of day 8 of gestation; format: toxicity, organism-based; set-up: dose 486 mg/kg, route intraperitoneal; details: in vivo
Summary of the method: as §2

Mus musculus [9] = experiment: Teratogenic effect in SWV mouse assessed as resorptions at 294 mg/kg, ip administered on morning of day 8 of gestation; format: toxicity, organism-based; set-up: dose 294 mg/kg, route intraperitoneal; details: in vivo
Summary of the method: as §2

Mus musculus [10] = experiment: Anticonvulsant activity in CF1 albino mouse assessed as inhibition of subcutaneous pentylenetetrazole-induced seizures at 100 mg/kg, ip after 4 hrs; format: functional, organism-based; set-up: dose 100 mg/kg
Summary of the method: (§4)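 Adult male CF no. 1 albino mice (18-25 g) dosed ip with compound suspended in 0.5% methylcellulose (0.01 mL/g). Convulsant: pentylenetetrazol dissolved in 0.9% saline as a 0.85% solution for mice, given subcutaneously.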

Mus musculus [11] = experiment: Neurotoxicity in CF1 albino mouse assessed as motor impairment at 100 mg/kg, ip after 4 hrs; format: toxicity, organism-based; set-up: dose 100 mg/kg, route intraperitoneal; details: in vivo
Mus musculus [12] = experiment: Neurotoxicity in CF1 albino mouse assessed as motor impairment at 30 mg/kg, ip after 0.5 hrs; format: toxicity, organism-based; set-up: dose 30 mg/kg, route intraperitoneal; details: in vivo
Mus musculus [13] = experiment: Teratogenic effect in SWV mouse assessed as resorptions at 148 mg/kg, ip administered on morning of day 8 of gestation; format: toxicity, organism-based; set-up: dose 148 mg/kg, route intraperitoneal; details: in vivo
Summary of the method: as §2

Mus musculus [14] = experiment: Teratogenic effect in SWV mouse assessed as fetuses with neural tube deffects at 486 mg/kg, ip administered on morning of day 8 of gestation; format: toxicity, organism-based; set-up: dose 486 mg/kg, route intraperitoneal; details: in vivo
Summary of the method: as §1

Mus musculus [15] = experiment: Neurotoxicity in CF1 albino mouse assessed as motor impairment at 300 mg/kg, ip after 0.5 hrs; format: toxicity, organism-based; set-up: dose 300 mg/kg, route intraperitoneal; details: in vivo
Mus musculus [16] = experiment: Anticonvulsant activity in CF1 albino mouse assessed as inhibition of maximal electroshock-induced seizures at 30 mg/kg, ip after 4 hrs; format: functional, organism-based; set-up: dose 30 mg/kg
Summary of the method: as §3

Mus musculus [17] = experiment: Teratogenic effect in SWV mouse assessed as live fetuses at 148 mg/kg, ip administered on morning of day 8 of gestation; format: toxicity, organism-based; set-up: dose 148 mg/kg, route intraperitoneal; details: in vivo
Summary of the method: as §1

Mus musculus [18] = experiment: Anticonvulsant activity in CF1 albino mouse assessed as inhibition of subcutaneous pentylenetetrazole-induced seizures at 100 mg/kg, ip after 0.5 hrs; format: functional, organism-based; set-up: dose 100 mg/kg
Summary of the method: as §4

Mus musculus [19] = experiment: Anticonvulsant activity in CF1 albino mouse assessed as inhibition of subcutaneous pentylenetetrazole-induced seizures at 300 mg/kg, ip after 0.5 hrs; format: functional, organism-based; set-up: dose 300 mg/kg
Summary of the method: as §4

Mus musculus [20] = experiment: Anticonvulsant activity in CF1 albino mouse assessed as inhibition of subcutaneous pentylenetetrazole-induced seizures at 30 mg/kg, ip after 4 hrs; format: functional, organism-based; set-up: dose 30 mg/kg
Summary of the method: as §4

Rattus norvegicus [21] = experiment: Anticonvulsant activity in Sprague-Dawley rat assessed as inhibition of maximal electroshock-induced seizures at 30 mg/kg, po after 4 hrs
Mus musculus [22] = experiment: Teratogenic effect in SWV mouse assessed as live fetuses at 294 mg/kg, ip administered on morning of day 8 of gestation; format: toxicity, organism-based; set-up: dose 294 mg/kg, route intraperitoneal; details: in vivo
Summary of the method: as §1

Mus musculus [23] = experiment: Anticonvulsant activity in CF1 albino mouse assessed as inhibition of maximal electroshock-induced seizures at 30 mg/kg, ip after 0.5 hrs; format: functional, organism-based; set-up: dose 30 mg/kg
Summary of the method: as §3

Mus musculus [24] = experiment: Anticonvulsant activity in CF1 albino mouse assessed as inhibition of subcutaneous pentylenetetrazole-induced seizures at 30 mg/kg, ip after 0.5 hrs; format: functional, organism-based; set-up: dose 30 mg/kg
Summary of the method: as §4

Rattus norvegicus [25] = experiment: Anticonvulsant activity in Sprague-Dawley rat assessed as inhibition of maximal electroshock-induced seizures at 30 mg/kg, po after 2 hrs
Mus musculus [26] = experiment: Neurotoxicity in CF1 albino mouse assessed as motor impairment at 300 mg/kg, ip after 4 hrs; format: toxicity, organism-based; set-up: dose 300 mg/kg, route intraperitoneal; details: in vivo
Rattus norvegicus [27] = experiment: Neurotoxicity in Sprague-Dawley rat assessed as motor impairment at 30 mg/kg, po after 0.25 to 4 hrs; details: in vivo
Mus musculus [28] = experiment: Anticonvulsant activity in CF1 albino mouse assessed as inhibition of subcutaneous pentylenetetrazole-induced seizures at 300 mg/kg, ip after 4 hrs; format: functional, organism-based; set-up: dose 300 mg/kg
Summary of the method: as §4

Mus musculus [29] = experiment: Teratogenic effect in SWV mouse assessed as fetuses with neural tube deffects at 148 mg/kg, ip administered on morning of day 8 of gestation; format: toxicity, organism-based; set-up: dose 148 mg/kg, route intraperitoneal; details: in vivo
Summary of the method: as §1

Mus musculus [30] = experiment: Anticonvulsant activity in CF1 albino mouse assessed as inhibition of maximal electroshock-induced seizures at 100 mg/kg, ip after 4 hrs; format: functional, organism-based; set-up: dose 100 mg/kg
Summary of the method: as §3

Rattus norvegicus [31] = experiment: Anticonvulsant activity in Sprague-Dawley rat assessed as inhibition of maximal electroshock-induced seizures at 30 mg/kg, po after 30 mins
Rattus norvegicus [32] = experiment: Anticonvulsant activity in Sprague-Dawley rat assessed as inhibition of maximal electroshock-induced seizures at 30 mg/kg, po after 1 hr
Mus musculus [33] = experiment: Anticonvulsant activity in CF1 albino mouse assessed as inhibition of maximal electroshock-induced seizures at 100 mg/kg, ip after 0.5 hrs; format: functional, organism-based; set-up: dose 100 mg/kg
Summary of the method: as §3

Mus musculus [34] = experiment: Anticonvulsant activity in CF1 albino mouse assessed as inhibition of maximal electroshock-induced seizures at 300 mg/kg, ip after 0.5 hrs; format: functional, organism-based; set-up: dose 300 mg/kg
Summary of the method: as §3

Rattus norvegicus [35] = experiment: Anticonvulsant activity in Sprague-Dawley rat assessed as inhibition of maximal electroshock-induced seizures at 30 mg/kg, po after 15 mins

CC(C)(C)CC(=O)Nc1ccc(S(N)(=O)=O)cc1
active: Activity (Mus musculus [6]) | Activity (Rattus norvegicus [21]) | Activity (Rattus norvegicus [25])
>53.2: Ratio TD50/ED50 (Rattus norvegicus [3])
15%: Activity (Mus musculus [14])
3.7%: Activity (Mus musculus [4])
8.6%: Activity (Mus musculus [13])
91.1%: Activity (Mus musculus [5])
inactive: Activity (Mus musculus [10]) | Activity (Mus musculus [16]) | Activity (Mus musculus [18]) | Activity (Mus musculus [19]) | Activity (Mus musculus [20]) | Activity (Mus musculus [23]) | Activity (Mus musculus [24]) | Activity (Mus musculus [28])
8.4%: Activity (Mus musculus [9])
9.4 mg/kg: ED50 (Rattus norvegicus [1])
Non-toxic: Activity (Mus musculus [2]) | Activity (Mus musculus [7]) | Activity (Mus musculus [11]) | Activity (Mus musculus [12]) | Activity (Mus musculus [15]) | Activity (Mus musculus [26]) | Activity (Rattus norvegicus [27])
91.4%: Activity (Mus musculus [17])
91.6%: Activity (Mus musculus [22])
8.9%: Activity (Mus musculus [8])

CCC(C)CC(=O)Nc1ccc(S(N)(=O)=O)cc1 (stereo not drawn)
Non-toxic: Activity (Mus musculus [2]) | Activity (Mus musculus [7]) | Activity (Mus musculus [11]) | Activity (Mus musculus [12]) | Activity (Mus musculus [15]) | Activity (Mus musculus [26]) | Activity (Rattus norvegicus [27])
67.5%: Activity (Mus musculus [22])
32.5%: Activity (Mus musculus [9])
68%: Activity (Mus musculus [8])
9.4%: Activity (Mus musculus [14])
1.1%: Activity (Mus musculus [29])
16.4 mg/kg: ED50 (Rattus norvegicus [1])
active: Activity (Rattus norvegicus [31]) | Activity (Rattus norvegicus [21]) | Activity (Rattus norvegicus [32]) | Activity (Rattus norvegicus [25])
inactive: Activity (Mus musculus [6]) | Activity (Mus musculus [10]) | Activity (Mus musculus [30]) | Activity (Mus musculus [16]) | Activity (Mus musculus [18]) | Activity (Mus musculus [19]) | Activity (Mus musculus [20]) | Activity (Mus musculus [33]) | Activity (Mus musculus [23]) | Activity (Mus musculus [24]) | Activity (Mus musculus [34]) | Activity (Mus musculus [28])
89.4%: Activity (Mus musculus [17])
9.9%: Activity (Mus musculus [4])
>30.4: Ratio TD50/ED50 (Rattus norvegicus [3])
32%: Activity (Mus musculus [5])
10.6%: Activity (Mus musculus [13])

CCCC(C(=O)Nc1ccc(S(N)(=O)=O)cc1)C(C)(C)C (stereo not drawn)
inactive: Activity (Mus musculus [6]) | Activity (Mus musculus [10]) | Activity (Mus musculus [30]) | Activity (Mus musculus [16]) | Activity (Mus musculus [18]) | Activity (Mus musculus [19]) | Activity (Mus musculus [20]) | Activity (Rattus norvegicus [31]) | Activity (Rattus norvegicus [21]) | Activity (Rattus norvegicus [32]) | Activity (Mus musculus [33]) | Activity (Mus musculus [23]) | Activity (Mus musculus [24]) | Activity (Rattus norvegicus [25]) | Activity (Mus musculus [34]) | Activity (Mus musculus [28])
Non-toxic: Activity (Mus musculus [2]) | Activity (Mus musculus [7]) | Activity (Mus musculus [11]) | Activity (Mus musculus [12]) | Activity (Mus musculus [15]) | Activity (Mus musculus [26]) | Activity (Rattus norvegicus [27])

CCC(C)C(C(=O)Nc1ccc(S(N)(=O)=O)cc1)C(C)C (stereo not drawn)
Non-toxic: Activity (Mus musculus [2]) | Activity (Mus musculus [7]) | Activity (Mus musculus [11]) | Activity (Mus musculus [12]) | Activity (Mus musculus [15]) | Activity (Mus musculus [26]) | Activity (Rattus norvegicus [27])
inactive: Activity (Mus musculus [6]) | Activity (Rattus norvegicus [35]) | Activity (Mus musculus [10]) | Activity (Mus musculus [30]) | Activity (Mus musculus [16]) | Activity (Mus musculus [18]) | Activity (Mus musculus [19]) | Activity (Mus musculus [20]) | Activity (Rattus norvegicus [31]) | Activity (Rattus norvegicus [21]) | Activity (Mus musculus [33]) | Activity (Mus musculus [23]) | Activity (Mus musculus [24]) | Activity (Rattus norvegicus [25]) | Activity (Mus musculus [34]) | Activity (Mus musculus [28])
